Test results as given in ChEMBL document CHEMBL4308835, “Fluorine-Substituted Pyrrolo[2,3- d]Pyrimidine Analogues with Tumor Targeting via Cellular Uptake by Folate Receptor α and the Proton-Coupled Folate Transporter and Inhibition of de Novo Purine Nucleotide Biosynthesis” (J Med Chem, 2018).
Calls of active or inactive are those of the source. No cut-off for these calls is given here.

Tests used:
[1] = tested on: IGROV-1; assay: Antiproliferative activity against human IGROV1 cells at 1 to 1000 nM in presence of 320 uM AICA after 96 hrs by Cell-Titer Blue assay; type: functional, cell-based
Outline: (§1)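 IGROV1 cells, 2000/well, in folate-free RPMI 1640 with 10% dialyzed FBS, L-glutamine, 25 nM LCV. A range of drug concentrations was given with thymidine (10 μM), adenosine (60 μM) or AICA (320 μM) added. After 96 h, proliferation was measured by Cell-Titer Blue fluorescence. At least triplicate experiments.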

[2] = tested on: IGROV-1; assay: Antiproliferative activity against wild type human IGROV1 cells after 96 hrs by Cell-Titer Blue assay; type: functional, cell-based; conditions: IGROV-1, 96 h
[3] = Toxicity in NCR SCID mouse xenografted with human IGROV1 cells assessed as weight loss median nadir at 95 mg/kg, iv treated once daily for 4 days per week for 4 weeks starting from 3 days post implantation and measured at day 18 post last dose relative to control; type: organism-based; conditions: in vivo
[4] = tested on: IGROV-1; assay: Anticlonogenic activity against human IGROV1 cells incubated for 24 hrs followed by compound wash out and measured after 10 days by methylene blue staining-based assay; type: functional, cell-based
Outline: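 IGROV1 cells plated in folate-free RPMI 1640 (pH 7.2), 10% dialyzed FBS, 25 nM LCV. After 24 h adherence, exposed to drug (0–20 μM) for 24 h at pH 6.8 (25 mM PIPES/25 mM HEPES). Washed, then grown drug-free at pH 7.2 (100 mM HEPES) with 25 nM LCV for up to 10 days at 37 °C. Colonies stained with methylene blue and counted electronically. Values normalized to vehicle controls. Triplicate experiments.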

[5] = target: T1, Reduced folate transporter (Homo sapiens) (UniProt P41440); assay: Inhibition of human RFC2 expressed in human HeLa R1-11 cells assessed as reduction in [3H]MTX uptake at pH 7.2 at 1 uM measured over 2 mins relative to control; type: cell-based
T1 sequence (whole entry): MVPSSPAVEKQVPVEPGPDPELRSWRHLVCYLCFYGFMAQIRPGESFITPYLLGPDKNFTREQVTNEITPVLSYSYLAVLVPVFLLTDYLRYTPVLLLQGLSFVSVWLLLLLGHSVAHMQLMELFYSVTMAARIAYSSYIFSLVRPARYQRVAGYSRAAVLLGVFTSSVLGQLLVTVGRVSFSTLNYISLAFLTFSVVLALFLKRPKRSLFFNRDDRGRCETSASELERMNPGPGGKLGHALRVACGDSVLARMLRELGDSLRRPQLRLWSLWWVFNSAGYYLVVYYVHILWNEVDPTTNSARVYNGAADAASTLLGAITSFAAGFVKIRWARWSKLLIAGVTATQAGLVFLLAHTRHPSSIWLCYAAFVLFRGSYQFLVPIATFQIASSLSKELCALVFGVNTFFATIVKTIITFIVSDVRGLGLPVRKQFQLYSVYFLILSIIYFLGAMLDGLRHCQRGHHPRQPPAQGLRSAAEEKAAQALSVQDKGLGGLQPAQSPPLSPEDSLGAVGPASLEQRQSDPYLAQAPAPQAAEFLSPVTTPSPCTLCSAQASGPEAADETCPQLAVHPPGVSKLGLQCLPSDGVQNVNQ

[6] = Toxicity in NCR SCID mouse xenografted with human IGROV1 cells assessed as weight loss median nadir at 95 mg/kg, iv treated once daily for 4 days per week for 4 weeks starting from 3 days post implantation and measured at day 14 post last dose relative to control; type: organism-based; conditions: in vivo
[7] = target: T2, Proton-coupled folate transporter (Homo sapiens) (UniProt Q96NT5); assay: Inhibition of human PCFT expressed in Chinese hamster R2/PCFT4 cells assessed as reduction in [3H]MTX uptake at pH 5.5 at 10 uM measured over 2 mins relative to control; type: cell-based
T2 sequence (whole entry): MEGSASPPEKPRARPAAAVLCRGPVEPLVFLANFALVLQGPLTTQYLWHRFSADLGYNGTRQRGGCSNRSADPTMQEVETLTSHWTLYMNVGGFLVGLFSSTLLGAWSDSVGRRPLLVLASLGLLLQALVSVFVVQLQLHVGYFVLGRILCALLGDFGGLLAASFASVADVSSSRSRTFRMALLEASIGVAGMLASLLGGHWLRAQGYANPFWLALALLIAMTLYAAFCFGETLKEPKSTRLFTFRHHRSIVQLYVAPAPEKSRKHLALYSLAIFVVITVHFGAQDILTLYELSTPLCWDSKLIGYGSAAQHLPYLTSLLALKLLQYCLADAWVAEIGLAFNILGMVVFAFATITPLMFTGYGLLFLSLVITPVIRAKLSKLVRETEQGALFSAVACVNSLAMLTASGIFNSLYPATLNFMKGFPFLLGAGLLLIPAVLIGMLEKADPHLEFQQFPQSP

[8] = tested on: IGROV-1; assay: Antiproliferative activity against human IGROV1 cells harboring non targeted control shRNA sequence after 96 hrs by Cell-Titer Blue assay; type: functional, cell-based; conditions: IGROV-1, 96 h
[9] = target: T2, Proton-coupled folate transporter (Homo sapiens); assay: Inhibition of human PCFT expressed in Chinese hamster R2/PCFT4 cells assessed as reduction in [3H]MTX uptake at pH 5.5 at 1 uM measured over 2 mins relative to control; type: cell-based
[10] = tested on: IGROV-1; assay: Antiproliferative activity against FRalpha […] human IGROV1 KD10 cells after 96 hrs by Cell-Titer Blue assay; type: functional, cell-based; conditions: IGROV-1, 96 h
[11] = target: T3, Proton-coupled folate transporter (Homo sapiens, UniProt Q96NT5); assay: Inhibition of human PCFT expressed in Chinese hamster R2/PCFT4 cells assessed as reduction in [3H]MTX uptake at pH 5.5 measured over 2 mins by Dixon plot analysis; type: cell-based
T3 sequence (Q96NT5 whole entry): T2 sequence (whole entry)
Outline: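 Competitor concentrations ranged from 0.05 to 0.5 μM. Ki was obtained by Dixon plot. Mean ± SE of four independent experiments.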

[12] = target: T1, Reduced folate transporter (Homo sapiens); assay: Inhibition of human RFC2 expressed in human HeLa R1-11 cells assessed as reduction in [3H]MTX uptake at pH 7.2 at 10 uM measured over 2 mins relative to control; type: cell-based
[13] = target: T2, Proton-coupled folate transporter (Homo sapiens); assay: Inhibition of human PCFT expressed in Chinese hamster R2/PCFT4 cells assessed as reduction in [3H]MTX uptake at pH 5.5 at 1 to 10 uM measured over 2 mins; type: cell-based
[14] = tested on: IGROV-1; assay: Antiproliferative activity against FRalpha […] human IGROV1 KD4 cells after 96 hrs by Cell-Titer Blue assay; type: functional, cell-based; conditions: IGROV-1, 96 h
[15] = tested on: A2780; assay: Antiproliferative activity against human A2780 cells after 96 hrs by Cell-Titer Blue assay; type: functional, cell-based; conditions: A2780, 96 h
[16] = tested on: IGROV-1; assay: Antiproliferative activity against human IGROV1 cells at 1 to 1000 nM in presence of 60 uM adenosine after 96 hrs by Cell-Titer Blue assay; type: functional, cell-based; outline: as §1
[17] = tested on: IGROV-1; assay: Antiproliferative activity against human IGROV1 cells at 1 to 1000 nM in presence of 10 uM thymidine after 96 hrs by Cell-Titer Blue assay; type: functional, cell-based; outline: as §1
[18] = target: Folate receptor alpha (Homo sapiens) (UniProt P15328); assay: Displacement of [3H]folic acid from human FRalpha expressed in Chinese hamster RT16 cells at 10 to 1000 nM after 15 mins; type: cell-based
Folate receptor alpha (Homo sapiens), sequence (P15328 25-234 limits assumed): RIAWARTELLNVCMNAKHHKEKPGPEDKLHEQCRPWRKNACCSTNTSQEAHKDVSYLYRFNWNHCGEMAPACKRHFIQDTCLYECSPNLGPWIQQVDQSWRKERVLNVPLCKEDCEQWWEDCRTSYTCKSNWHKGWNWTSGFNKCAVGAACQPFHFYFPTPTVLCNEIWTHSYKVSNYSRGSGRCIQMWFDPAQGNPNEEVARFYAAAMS
Outline: (§2)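 RT16 (FRα) or D4 (FRβ) CHO cells at ~80% confluence were washed with PBS at 4 °C, then with pH 3.5 acetate buffer to strip bound folate, then HEPES-buffered saline pH 7.4. Cells were incubated with 50 nM [³H]folic acid plus competitor (10–1000 nM) for 15 min at 4 °C, washed, and solubilized in NaOH. Bound radioactivity was normalized to protein.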

[19] = Toxicity in NCR SCID mouse xenografted with human IGROV1 cells assessed as weight loss median nadir at 95 mg/kg, iv treated once daily for 4 days per week for 4 weeks starting from 3 days post implantation and measured after conclusion of therapy; type: organism-based; conditions: in vivo
Outline: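 Female ICR SCID mice, 10 weeks old, kept on a folate-deficient diet for 14 days before bilateral subcutaneous IGROV1 implants; a control cohort was fed folate-replete chow. Randomized at 5 mice/group. […] Tumors measured twice weekly; body weights recorded daily.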

[20] = Antiproliferative activity in Chinese hamster R2 cells deficient in RFC, PCFT, and FRalpha assessed as reduction in cell growth after 96 hrs by Cell-Titer Blue assay; type: cell-based; conditions: Cricetulus griseus, R2, 96 h
[21] = target: T1, Reduced folate transporter (Homo sapiens); assay: Inhibition of human RFC2 expressed in human HeLa R1-11 cells assessed as reduction in [3H]MTX uptake at pH 7.2 at 10 uM measured over 2 mins relative to control
[22] = Binding affinity to human RFC expressed in Chinese hamster PC43-10 cells assessed as antiproliferative activity measured as reduction in cell growth after 96 hrs by Cell-Titer Blue assay
[23] = target: T4, Trifunctional purine biosynthetic protein adenosine-3 (Homo sapiens, UniProt P22102); assay: Inhibition of GARFTase in human IGROV1 cells assessed as decrease in incorporation of [14C(U)glycine into [14C]formyl GAR formation after 24 hrs; type: cell-based
T4 sequence (P22102 whole entry): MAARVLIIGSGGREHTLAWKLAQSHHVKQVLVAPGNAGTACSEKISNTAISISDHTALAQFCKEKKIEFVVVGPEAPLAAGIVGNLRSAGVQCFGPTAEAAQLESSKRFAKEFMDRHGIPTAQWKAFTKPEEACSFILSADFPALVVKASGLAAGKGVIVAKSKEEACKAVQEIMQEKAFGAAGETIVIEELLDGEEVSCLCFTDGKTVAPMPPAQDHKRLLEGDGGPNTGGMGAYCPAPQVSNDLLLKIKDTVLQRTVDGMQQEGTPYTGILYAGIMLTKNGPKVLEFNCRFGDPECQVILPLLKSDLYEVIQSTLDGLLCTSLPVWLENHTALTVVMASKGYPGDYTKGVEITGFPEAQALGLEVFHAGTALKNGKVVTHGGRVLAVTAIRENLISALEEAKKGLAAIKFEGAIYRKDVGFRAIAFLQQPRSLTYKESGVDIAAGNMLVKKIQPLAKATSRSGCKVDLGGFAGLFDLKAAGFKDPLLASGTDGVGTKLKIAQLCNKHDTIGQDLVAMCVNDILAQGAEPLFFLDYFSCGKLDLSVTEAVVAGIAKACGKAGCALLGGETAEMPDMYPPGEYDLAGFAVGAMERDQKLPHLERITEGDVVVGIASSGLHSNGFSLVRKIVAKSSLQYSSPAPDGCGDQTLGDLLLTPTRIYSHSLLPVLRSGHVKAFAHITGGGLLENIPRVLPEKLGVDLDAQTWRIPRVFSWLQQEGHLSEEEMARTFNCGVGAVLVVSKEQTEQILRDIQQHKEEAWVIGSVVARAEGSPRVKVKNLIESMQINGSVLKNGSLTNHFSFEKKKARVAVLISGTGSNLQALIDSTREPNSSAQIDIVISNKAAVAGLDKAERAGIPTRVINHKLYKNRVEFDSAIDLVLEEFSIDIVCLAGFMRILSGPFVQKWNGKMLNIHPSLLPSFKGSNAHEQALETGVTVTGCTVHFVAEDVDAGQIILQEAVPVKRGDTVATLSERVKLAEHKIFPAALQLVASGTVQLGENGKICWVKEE

[24] = target: Folate receptor beta (Homo sapiens) (UniProt P14207); assay: Displacement of [3H]folic acid from human FRbeta expressed in Chinese hamster D4 cells at 10 to 1000 nM after 15 mins; type: cell-based; outline: as §2
Folate receptor beta (Homo sapiens), sequence (P14207 17-230 limits assumed): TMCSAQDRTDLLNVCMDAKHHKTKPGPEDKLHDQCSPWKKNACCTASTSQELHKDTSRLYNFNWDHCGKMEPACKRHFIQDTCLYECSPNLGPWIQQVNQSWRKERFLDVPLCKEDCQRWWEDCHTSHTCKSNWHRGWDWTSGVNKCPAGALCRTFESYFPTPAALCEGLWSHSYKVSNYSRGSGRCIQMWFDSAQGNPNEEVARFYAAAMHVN

[25] = Binding affinity to human PCFT expressed in Chinese hamster R2/PCFT4 cells assessed as antiproliferative activity measured as reduction in cell growth after 96 hrs by Cell-Titer Blue assay
[26] = species on record: Homo sapiens; assay: Selectivity ratio of IC50 for human RFC2 expressed in human HeLa R1-11 cells to IC50 for human FR2 expressed in human HeLa R1-11 cells; type: cell-based
[27] = species on record: Homo sapiens; assay: Selectivity ratio of IC50 for human RFC2 expressed in human HeLa R1-11 cells to IC50 for human PCFT4 expressed in human HeLa R1-11 cells; type: cell-based

Compound | IC50 [2] | inhibition [5] | inhibition [7] | IC50 [8] | inhibition [9] | IC50 [10] | Ki [11] | inhibition [12] | inhibition [13] | IC50 [14] | IC50 [15] | inhibition [18] | IC50 [20] | IC50 [23] | further results
Nc1nc2[nH]c(CCCCc3csc(C(=O)N[C@@H](CCC(=O)O)C(=O)O)c3F)cc2c(=O)[nH]1 | 1.9 nM | inactive | 90 to 95% | 1.79 nM | 60 to 85% | 66.9 nM | 250 nM | inactive | Active | 138 nM | 3.11 nM | Active | > 1000 nM | – | Activity [1]: inactive; Activity [3]: 12.1%; IC50 [4]: 200 nM; Activity [6]: 15.7%; Activity [16]: inactive; Activity [17]: Active; Activity [19]: Non-Toxic
Nc1nc2[nH]c(CCCc3csc(C(=O)N[C@@H](CCC(=O)O)C(=O)O)c3)cc2c(=O)[nH]1 | 12.1 nM | – | Active | 12.8 nM | Active | 30.3 nM | 280 nM | < 30% | Active | 80.5 nM | 21.7 nM | Active | 355 nM | 1 nM | inhibition [21]: < 30%; IC50 [22]: 197 nM; inhibition [24]: Active; IC50 [25]: 5.4 nM
Nc1nc2[nH]c(CCCc3ccc(C(=O)N[C@@H](CCC(=O)O)C(=O)O)c(F)c3)cc2c(=O)[nH]1 | 1.67 nM | inactive | 90 to 95% | 1.14 nM | 60 to 85% | 19.2 nM | 260 nM | inactive | Active | 41 nM | 2.14 nM | – | 140 nM | 1 to 2.5 nM | Ratio IC50 [26]: 97; Ratio IC50 [27]: 92
